Results: ChEMBL document CHEMBL5046221, “Identification of Pyrimidine-Based Lead Compounds for Understudied Kinases Implicated in Driving Neurodegeneration” (J Med Chem, 2022)
pIC50: −log10 of the molar value. Activity calls are given as the source filed them. No cut-off for these calls is given here.

What was measured:
[1] = target: Aurora kinase B (Homo sapiens) (UniProt Q96GD4); assay: Inhibition of full length recombinant human AURKB using AKRRRLSSLRA as substrate at 1 uM incubated for 40 mins in presence of [gamma-33P-ATP] by radiometric scintillation assay relative to control
How it was run: (§1)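 Eurofins radiometric kinase assay with ATP at Km for each kinase. Compound was tested at a single 1 μM concentration in duplicate, and the result is reported as percent of control.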

[2] = target: BMP-2-inducible protein kinase (Homo sapiens, UniProt Q9NSY1); assay: Inhibition of 1recombinant human BMP2K using myelin basic protein as substrate incubated for 120 mins in presence of [gamma-33P-ATP] by radiometric scintillation assay
[3] = target: MAP/microtubule affinity-regulating kinase 3 (Homo sapiens, UniProt P27448); assay: Displacement of tracer K9 from NLuc fused MARK3 (unknown origin) expressed in HEK293 cells by NanoBRET assay; assay type: cell-based
[4] = Effective permeability in PBS at 7.4 incubated for 5 hrs by PAMPA analysis; assay type: ADME; details: pH 7.4, 5 h
How it was run: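 PAMPA: DMSO stocks were diluted in PBS pH 7.4 and placed in the donor compartment, with PBS pH 7.4 in the acceptor, for 5 h. Both compartments were quantified by CLND against a calibration curve, with background nitrogen correction. Effective permeability was calculated from donor and acceptor concentrations using measured rather than assumed solubility.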

[5] = target: High affinity nerve growth factor receptor (Homo sapiens, UniProt P04629); assay: Inhibition of human TrkA (440 to end residues) using KKKSPGEYVNIEFG as substrate measured after 40 mins in presence of [gamma33P]ATP by scintillation counting method
How it was run: (§2)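 Eurofins radiometric kinase assay run at ATP equal to Km for each kinase. 9-point dose–response in duplicate gives the IC50.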

[6] = target: T1, Serine/threonine-protein kinase TBK1 (Homo sapiens, UniProt Q9UHD2); assay: Displacement of tracer K5 from NLuc fused TBK1 (unknown origin) expressed in HEK293 cells by NanoBRET assay; assay type: cell-based
T1 sequence (Q9UHD2 whole entry): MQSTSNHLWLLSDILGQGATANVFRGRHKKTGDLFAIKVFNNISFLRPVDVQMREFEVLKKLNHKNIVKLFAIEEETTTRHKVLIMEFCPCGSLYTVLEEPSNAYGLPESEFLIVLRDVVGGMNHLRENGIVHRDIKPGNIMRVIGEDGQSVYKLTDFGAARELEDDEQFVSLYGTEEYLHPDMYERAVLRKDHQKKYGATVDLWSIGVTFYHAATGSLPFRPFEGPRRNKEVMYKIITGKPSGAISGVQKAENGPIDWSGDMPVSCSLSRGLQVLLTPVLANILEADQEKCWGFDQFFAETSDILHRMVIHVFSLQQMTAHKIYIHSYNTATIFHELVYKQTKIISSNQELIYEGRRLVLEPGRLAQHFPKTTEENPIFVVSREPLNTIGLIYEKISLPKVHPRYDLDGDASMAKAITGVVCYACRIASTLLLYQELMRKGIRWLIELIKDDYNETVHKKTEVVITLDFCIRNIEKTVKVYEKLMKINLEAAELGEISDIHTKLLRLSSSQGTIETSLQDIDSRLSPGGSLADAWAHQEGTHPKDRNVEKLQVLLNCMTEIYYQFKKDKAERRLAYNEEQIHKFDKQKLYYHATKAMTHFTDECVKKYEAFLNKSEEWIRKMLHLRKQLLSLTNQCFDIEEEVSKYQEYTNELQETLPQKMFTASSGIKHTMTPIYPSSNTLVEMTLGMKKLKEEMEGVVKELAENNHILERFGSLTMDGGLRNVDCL
How it was run: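 HEK293 cells grown in DMEM with 10% FBS at 37 °C, 5% CO2. NanoBRET assay run in dose–response per manufacturer's protocol with tracer K-5 at 0.5 μM. SEM calculated for assays run more than once.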

[7] = target: T2, Serine/threonine-protein kinase 17A (Homo sapiens, UniProt Q9UEE5); assay: Displacement of tracer K9 from NLuc fused DRAK1 (unknown origin) expressed in HEK293 cells by NanoBRET assay; assay type: cell-based
T2 sequence (Q9UEE5 whole entry): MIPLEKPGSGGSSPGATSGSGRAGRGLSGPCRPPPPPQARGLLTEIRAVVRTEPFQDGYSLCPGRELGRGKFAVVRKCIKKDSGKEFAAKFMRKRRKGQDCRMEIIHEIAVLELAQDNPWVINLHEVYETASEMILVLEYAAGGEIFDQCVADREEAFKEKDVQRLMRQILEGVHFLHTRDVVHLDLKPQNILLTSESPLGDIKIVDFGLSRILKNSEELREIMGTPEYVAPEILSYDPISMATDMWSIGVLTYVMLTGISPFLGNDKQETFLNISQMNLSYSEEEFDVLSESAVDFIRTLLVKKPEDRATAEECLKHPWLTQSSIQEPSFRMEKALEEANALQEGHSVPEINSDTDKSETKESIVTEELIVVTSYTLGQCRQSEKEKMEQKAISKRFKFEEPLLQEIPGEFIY

[8] = Inhibition of human TTBK1 (1 to 479 residues) using Casein as substrate measured after 40 mins in presence of [gamma33P]ATP by scintillation counting method; how it was run: as §2
[9] = Kinetic solubility of compound in PBS at pH 7.4 incubated for 24 hrs by chemiluminscent nitrogen detection method; assay type: physicochemical; details: buffer, pH 7.4, 24 h
How it was run: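 Filtrates were quantified by total chemiluminescent nitrogen determination against a calibration curve, with correction for background nitrogen from DMSO and medium.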

[10] = target: T3, MAP/microtubule affinity-regulating kinase 4 (Homo sapiens, UniProt Q96L34); assay: Displacement of tracer K5 from NLuc fused MARK4 (unknown origin) expressed in HEK293 cells by NanoBRET assay; assay type: cell-based
T3 sequence (Q96L34 whole entry): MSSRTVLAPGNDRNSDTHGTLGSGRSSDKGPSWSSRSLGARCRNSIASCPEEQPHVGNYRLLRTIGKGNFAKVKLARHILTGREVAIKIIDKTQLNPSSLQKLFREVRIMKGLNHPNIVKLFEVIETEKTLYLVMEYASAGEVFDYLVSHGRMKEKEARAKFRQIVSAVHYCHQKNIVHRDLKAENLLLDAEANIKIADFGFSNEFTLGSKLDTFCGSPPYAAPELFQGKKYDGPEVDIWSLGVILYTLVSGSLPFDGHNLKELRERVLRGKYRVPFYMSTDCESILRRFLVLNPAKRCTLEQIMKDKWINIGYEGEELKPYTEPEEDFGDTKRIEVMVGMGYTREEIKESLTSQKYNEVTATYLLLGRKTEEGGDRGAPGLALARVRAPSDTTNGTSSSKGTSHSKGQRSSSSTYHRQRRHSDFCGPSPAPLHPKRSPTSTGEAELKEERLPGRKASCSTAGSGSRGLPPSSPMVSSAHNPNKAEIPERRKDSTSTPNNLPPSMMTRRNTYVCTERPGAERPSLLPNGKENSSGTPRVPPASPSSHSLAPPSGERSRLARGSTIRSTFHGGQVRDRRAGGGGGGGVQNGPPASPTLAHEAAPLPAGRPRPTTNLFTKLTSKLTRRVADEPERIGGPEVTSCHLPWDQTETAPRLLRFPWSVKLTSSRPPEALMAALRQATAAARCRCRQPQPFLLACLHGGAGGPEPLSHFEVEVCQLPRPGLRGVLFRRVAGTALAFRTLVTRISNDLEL

[11] = target: Tyrosine-protein kinase JAK2 (Homo sapiens) (UniProt O60674); assay: Inhibition of recombinant human JAK2 (808 to end residues) using KTFCGTPEYLAPEVRREPRILSEEEQEMFRDFDYIADWC as substrate at 1 uM incubated for 40 mins in presence of [gamma-33P-ATP] by radiometric scintillation assay relative to control; how it was run: as §1
[12] = target: AP2-associated protein kinase 1 (Homo sapiens, UniProt Q2M2I8); assay: Inhibition of human AAK1 using peptide as substrate incubated for 120 mins in presence of [gamma-33ATP] by scintillation counting based radiometry assay; how it was run: as §2
[13] = target: T4, Serine/threonine-protein kinase 17B (Homo sapiens) (UniProt O94768); assay: Inhibition of recombinant human DRAK2 using KKRPQRRYSNVF as substrate after 120 mins in presence of [gamma-33ATP] by scintillation counting based radiometry assay
T4 sequence (whole entry): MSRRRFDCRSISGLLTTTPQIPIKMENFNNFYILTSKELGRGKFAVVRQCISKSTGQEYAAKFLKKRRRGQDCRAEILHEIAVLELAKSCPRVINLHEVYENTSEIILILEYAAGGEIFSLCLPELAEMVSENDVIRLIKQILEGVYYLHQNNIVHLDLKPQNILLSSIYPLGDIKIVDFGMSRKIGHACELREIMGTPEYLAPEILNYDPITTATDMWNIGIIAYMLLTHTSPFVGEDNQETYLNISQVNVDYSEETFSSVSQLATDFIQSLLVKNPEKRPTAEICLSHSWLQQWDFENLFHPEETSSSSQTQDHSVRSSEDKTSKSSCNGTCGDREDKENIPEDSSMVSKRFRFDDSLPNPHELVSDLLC
How it was run: (§3)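 Eurofins radiometric enzymatic assay with ATP at Km for each kinase. IC50 was derived from a 9-point dose–response curve run in duplicate.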

[14] = target: Serine/threonine-protein kinase MARK1 (Homo sapiens) (UniProt Q9P0L2); assay: Inhibition of recombinant human MARK1 (2 to end residues) using KKKVSRSGLYRSPSMPENLNRPR as substrate incubated for 40 mins in presence of [gamma-33ATP] by scintillation counting based radiometry assay; how it was run: as §3
[15] = target: T5, Serine/threonine-protein kinase 17A (Homo sapiens) (UniProt Q9UEE5); assay: Inhibition of recombinant human DRAK1 using KKLNRTLSFAEPG as substrate after 40 mins in presence of [gamma-33ATP] by scintillation counting based radiometry assay; how it was run: as §2
T5 sequence (whole entry): T2 sequence (Q9UEE5 whole entry)

Chain of MAP/microtubule affinity-regulating kinase 3 (P27448 whole entry, the tested form may be a part): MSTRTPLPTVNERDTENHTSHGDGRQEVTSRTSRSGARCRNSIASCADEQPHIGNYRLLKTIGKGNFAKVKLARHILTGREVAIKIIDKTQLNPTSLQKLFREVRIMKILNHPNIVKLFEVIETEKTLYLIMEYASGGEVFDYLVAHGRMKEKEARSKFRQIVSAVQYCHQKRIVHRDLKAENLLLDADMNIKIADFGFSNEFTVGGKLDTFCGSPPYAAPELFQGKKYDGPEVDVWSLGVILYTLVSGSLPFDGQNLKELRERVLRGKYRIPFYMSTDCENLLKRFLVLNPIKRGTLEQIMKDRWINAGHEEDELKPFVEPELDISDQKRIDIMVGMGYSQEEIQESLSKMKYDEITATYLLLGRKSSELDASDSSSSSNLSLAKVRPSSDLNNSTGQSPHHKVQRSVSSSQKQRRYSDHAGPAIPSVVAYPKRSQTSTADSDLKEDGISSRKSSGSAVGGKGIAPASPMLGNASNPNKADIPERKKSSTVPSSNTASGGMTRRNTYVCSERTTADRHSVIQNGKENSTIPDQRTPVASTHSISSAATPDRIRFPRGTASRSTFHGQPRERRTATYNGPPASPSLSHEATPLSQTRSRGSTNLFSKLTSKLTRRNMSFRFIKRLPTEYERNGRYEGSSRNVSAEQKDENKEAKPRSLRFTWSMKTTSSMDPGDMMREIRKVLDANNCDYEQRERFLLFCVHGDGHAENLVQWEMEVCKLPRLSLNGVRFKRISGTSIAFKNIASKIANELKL
Chain of BMP-2-inducible protein kinase (Q9NSY1 whole entry, looked up, the tested form may be a part): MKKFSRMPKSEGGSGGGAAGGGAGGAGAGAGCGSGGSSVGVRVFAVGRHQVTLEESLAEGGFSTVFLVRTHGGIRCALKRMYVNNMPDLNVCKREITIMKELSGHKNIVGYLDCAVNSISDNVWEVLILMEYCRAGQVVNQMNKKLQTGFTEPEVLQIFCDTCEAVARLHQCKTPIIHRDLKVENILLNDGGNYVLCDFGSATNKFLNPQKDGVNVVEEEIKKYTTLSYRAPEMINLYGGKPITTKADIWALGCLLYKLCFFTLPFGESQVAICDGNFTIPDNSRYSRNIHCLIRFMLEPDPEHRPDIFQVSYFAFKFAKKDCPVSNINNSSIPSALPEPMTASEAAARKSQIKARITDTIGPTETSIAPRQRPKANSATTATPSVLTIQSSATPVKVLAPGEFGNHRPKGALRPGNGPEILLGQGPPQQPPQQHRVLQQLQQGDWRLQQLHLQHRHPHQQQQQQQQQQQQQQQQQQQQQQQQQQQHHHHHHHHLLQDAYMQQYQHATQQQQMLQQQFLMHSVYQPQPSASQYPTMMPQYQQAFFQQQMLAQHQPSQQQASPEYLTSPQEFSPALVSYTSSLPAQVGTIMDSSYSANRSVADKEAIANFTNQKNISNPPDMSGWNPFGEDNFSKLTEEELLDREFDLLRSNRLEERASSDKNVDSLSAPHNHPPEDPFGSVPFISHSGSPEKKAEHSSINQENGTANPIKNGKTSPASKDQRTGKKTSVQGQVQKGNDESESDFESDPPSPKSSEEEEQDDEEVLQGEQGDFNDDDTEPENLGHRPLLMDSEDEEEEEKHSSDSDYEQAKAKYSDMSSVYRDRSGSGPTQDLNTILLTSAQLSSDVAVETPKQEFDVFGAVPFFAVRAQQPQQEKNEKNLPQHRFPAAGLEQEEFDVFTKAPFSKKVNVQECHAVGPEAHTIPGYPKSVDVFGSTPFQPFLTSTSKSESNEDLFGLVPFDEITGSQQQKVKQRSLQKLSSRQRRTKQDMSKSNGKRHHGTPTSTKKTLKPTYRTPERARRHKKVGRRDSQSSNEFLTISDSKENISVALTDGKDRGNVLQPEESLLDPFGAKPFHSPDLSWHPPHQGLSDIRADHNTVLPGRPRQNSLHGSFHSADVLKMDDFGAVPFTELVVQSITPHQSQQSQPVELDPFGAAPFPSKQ
Chain of Serine/threonine-protein kinase MARK1 (Homo sapiens) (Q9P0L2 whole entry, looked up): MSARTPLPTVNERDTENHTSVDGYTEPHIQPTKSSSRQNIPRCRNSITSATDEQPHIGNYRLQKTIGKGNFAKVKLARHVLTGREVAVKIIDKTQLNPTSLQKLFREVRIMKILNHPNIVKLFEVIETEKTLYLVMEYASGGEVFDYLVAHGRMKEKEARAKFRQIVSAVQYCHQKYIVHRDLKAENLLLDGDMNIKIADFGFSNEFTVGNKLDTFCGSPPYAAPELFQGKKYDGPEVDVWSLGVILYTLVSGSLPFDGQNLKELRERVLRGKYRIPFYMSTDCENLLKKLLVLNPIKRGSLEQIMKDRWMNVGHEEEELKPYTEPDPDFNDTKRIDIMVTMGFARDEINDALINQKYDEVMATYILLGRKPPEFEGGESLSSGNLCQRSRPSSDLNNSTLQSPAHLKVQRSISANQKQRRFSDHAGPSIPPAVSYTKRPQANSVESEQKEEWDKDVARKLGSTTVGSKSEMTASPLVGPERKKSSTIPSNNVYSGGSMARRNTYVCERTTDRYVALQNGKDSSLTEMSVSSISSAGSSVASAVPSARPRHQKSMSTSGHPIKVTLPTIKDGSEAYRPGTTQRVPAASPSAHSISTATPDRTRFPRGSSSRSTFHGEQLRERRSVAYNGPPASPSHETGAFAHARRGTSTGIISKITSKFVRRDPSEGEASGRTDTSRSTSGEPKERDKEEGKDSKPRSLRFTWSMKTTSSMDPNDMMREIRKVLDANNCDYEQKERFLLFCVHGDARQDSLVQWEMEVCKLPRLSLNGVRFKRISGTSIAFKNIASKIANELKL
Chain of AP2-associated protein kinase 1 (Q2M2I8 whole entry, looked up): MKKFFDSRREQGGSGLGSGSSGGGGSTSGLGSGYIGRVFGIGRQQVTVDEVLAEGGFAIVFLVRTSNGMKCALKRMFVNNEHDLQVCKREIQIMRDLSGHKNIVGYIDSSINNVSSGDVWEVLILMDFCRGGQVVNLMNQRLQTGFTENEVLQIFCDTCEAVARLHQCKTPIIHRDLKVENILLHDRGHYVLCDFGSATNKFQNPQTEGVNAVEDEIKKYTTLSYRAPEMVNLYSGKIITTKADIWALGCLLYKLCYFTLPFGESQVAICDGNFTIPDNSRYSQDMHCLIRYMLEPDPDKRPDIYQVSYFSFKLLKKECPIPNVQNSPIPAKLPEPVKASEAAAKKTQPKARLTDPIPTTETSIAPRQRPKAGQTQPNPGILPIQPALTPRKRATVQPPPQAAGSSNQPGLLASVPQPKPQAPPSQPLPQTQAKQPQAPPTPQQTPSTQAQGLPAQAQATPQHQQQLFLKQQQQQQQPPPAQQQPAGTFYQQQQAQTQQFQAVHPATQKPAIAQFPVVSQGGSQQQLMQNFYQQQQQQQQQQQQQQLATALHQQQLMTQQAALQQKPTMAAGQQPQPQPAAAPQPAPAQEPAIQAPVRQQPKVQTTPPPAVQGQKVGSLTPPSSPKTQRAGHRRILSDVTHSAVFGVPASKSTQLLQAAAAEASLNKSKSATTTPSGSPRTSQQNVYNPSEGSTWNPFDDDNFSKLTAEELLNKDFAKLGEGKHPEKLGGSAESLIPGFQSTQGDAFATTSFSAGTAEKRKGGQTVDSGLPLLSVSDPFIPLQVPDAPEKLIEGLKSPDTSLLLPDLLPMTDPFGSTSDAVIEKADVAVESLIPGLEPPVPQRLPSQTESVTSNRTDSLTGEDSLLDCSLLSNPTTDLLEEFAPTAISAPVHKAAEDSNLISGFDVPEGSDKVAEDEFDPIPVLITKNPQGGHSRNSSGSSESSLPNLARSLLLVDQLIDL
Chain of High affinity nerve growth factor receptor (P04629 whole entry): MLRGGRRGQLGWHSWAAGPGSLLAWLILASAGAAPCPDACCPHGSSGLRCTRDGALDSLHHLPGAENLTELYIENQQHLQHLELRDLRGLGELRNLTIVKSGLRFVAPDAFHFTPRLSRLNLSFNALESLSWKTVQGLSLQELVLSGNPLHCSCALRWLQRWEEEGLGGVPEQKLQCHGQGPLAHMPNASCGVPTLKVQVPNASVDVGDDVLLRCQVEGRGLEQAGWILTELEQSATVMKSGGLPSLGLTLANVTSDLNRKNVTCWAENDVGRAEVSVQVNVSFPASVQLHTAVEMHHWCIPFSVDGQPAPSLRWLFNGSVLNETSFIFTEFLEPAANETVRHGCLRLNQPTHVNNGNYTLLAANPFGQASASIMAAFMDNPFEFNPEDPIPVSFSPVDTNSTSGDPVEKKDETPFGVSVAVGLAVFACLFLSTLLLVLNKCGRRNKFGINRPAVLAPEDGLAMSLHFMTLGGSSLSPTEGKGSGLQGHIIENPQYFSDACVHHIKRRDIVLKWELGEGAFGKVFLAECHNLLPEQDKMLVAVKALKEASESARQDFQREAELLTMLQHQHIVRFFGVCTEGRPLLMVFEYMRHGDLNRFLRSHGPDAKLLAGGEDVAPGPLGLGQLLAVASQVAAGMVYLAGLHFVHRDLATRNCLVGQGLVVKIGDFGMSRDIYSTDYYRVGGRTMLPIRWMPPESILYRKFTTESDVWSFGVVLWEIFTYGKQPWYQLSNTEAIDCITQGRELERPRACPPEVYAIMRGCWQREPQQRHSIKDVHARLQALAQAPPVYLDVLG
Chain of Aurora kinase B (Homo sapiens) (Q96GD4 whole entry): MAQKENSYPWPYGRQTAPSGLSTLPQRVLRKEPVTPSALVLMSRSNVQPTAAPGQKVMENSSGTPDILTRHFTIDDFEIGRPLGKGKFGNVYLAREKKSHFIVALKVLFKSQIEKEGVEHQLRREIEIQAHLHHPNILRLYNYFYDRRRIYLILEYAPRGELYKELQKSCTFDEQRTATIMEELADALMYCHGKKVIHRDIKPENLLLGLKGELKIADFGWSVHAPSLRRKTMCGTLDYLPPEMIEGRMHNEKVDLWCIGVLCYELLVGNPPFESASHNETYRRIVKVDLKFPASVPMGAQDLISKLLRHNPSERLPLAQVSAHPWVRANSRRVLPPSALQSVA

SMILES	% control [1] [%]	pIC50 [2]	pIC50 [3]	Peff [4]	pIC50 [5]	pIC50 [6]	pIC50 [7]	pIC50 [8]	Kinetic solubility [9] [µM]	pIC50 [10]	% control [11] [%]	inhibition [12]	inhibition [13]	inhibition [14]	inhibition [15]
NS(=O)(=O)c1ccc(CNc2nc(Nc3cccc(NC(=O)N4CCCC4)c3)ncc2C2CC2)cc1	61	5.53	< 5.00	2.6 10^-6 cm/s	6.32	< 5.00	< 5.00	6.89	85.6	< 5.00	107				
Cc1nn(CC(F)(F)F)cc1Nc1ncc(Br)c(NCCCNC(=O)C2CCC2)n1			< 5.00	3.73 10^-6 cm/s		6.49	6.90		40.3	5.45		Active	Active	Active	Active
